Measurements taken from ChEMBL document CHEMBL2311522, “Design, synthesis and biological evaluation of novel aliphatic amido/sulfonamido-quaternary ammonium salts as antitumor agents” (2013).
Active and inactive are the calls of the source. The calls are words filed in the database; no cut-off is given here.

What was measured:
NCI-H23 = assay: Growth inhibition of human NCI-H23 cells by SRB assay; format: functional
[1] = biological target: Rho-related GTP-binding protein RhoB (Homo sapiens) (UniProt P62745); assay: Transactivation of RhoB (unknown origin) transfected in human HeLa cells at 5 uM by dual luciferase reporter gene assay; format: cell-based
Sequence of Rho-related GTP-binding protein RhoB (Homo sapiens) (P62745 whole entry): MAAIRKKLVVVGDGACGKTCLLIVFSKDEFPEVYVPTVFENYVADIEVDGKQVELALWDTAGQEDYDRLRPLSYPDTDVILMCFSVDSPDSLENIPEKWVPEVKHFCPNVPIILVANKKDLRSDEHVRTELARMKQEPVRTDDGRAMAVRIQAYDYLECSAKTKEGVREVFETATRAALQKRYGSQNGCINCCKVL
How it was run: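 HeLa cells at 75–90% confluency were transiently cotransfected with a pGL2-RhoB-firefly luciferase promoter construct, then exposed to compounds. RhoB promoter activation was read as luciferase activity with a dual-luciferase reporter system. NSC126188 and perifosine, each at the same concentration as the compounds, served as positive controls.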

HCT-15 = assay: Growth inhibition of human HCT15 cells by SRB assay; format: functional
MDA-MB-231 = assay: Growth inhibition of human MDA-MB-231 cells by SRB assay; format: functional
ACHN = assay: Growth inhibition of human ACHN cells by SRB assay; format: functional
PC-3 = assay: Growth inhibition of human PC3 cells by SRB assay; format: functional
NUGC-3 = assay: Growth inhibition of human NUGC3 cells by SRB assay; format: functional

SMILES | GI50 (NCI-H23) | Activity [1] | GI50 (HCT-15) | GI50 (MDA-MB-231) | GI50 (ACHN) | GI50 (PC-3) | GI50 (NUGC-3)
CCCCCCCCCCCCCC(=O)N1CCC[N+](C)(Cc2cccc([N+](=O)[O-])c2)CC1 (stereo not given) | 890 nM | Active | inactive | 710 nM | 820 nM | 180 nM | 460 nM
CCCCCCCCCCCCCCS(=O)(=O)N1CCC[N+](C)(C)CC1 | 800 nM | Active | 380 nM | 830 nM | 1330 nM | 620 nM | 250 nM
CCCCCCCCCCCCCCCCS(=O)(=O)N1CCC[N+](C)(C)CC1 | 3400 nM | Active | 770 nM | 590 nM | 2010 nM | 400 nM | 380 nM
CCCCCCCCCCCCCCCCCCOP(=O)([O-])OC1CC[N+](C)(C)CC1 [PERIFOSINE] |  |  |  |  |  | 440 nM | 540 nM
CCCCCCCCCCCCCCS(=O)(=O)Nc1ccc([N+](C)(C)C)cc1 | 730 nM |  | 3380 nM | 4540 nM | inactive | 900 nM | 1740 nM
C=CC[N+]1(C)CCCN(C(=O)CCCCCCCCCCCCC)CC1 (stereo not given) | 280 nM | Active | inactive | 450 nM | 440 nM | 180 nM | 260 nM
CCCCCCCCCCCCCCCC(=O)Nc1ccc([N+](C)(C)C)cc1 | 1800 nM |  | 2370 nM | 2830 nM | 3150 nM | 790 nM | 700 nM
CCCCCCCCCCCCCCCC(=O)N1CCC[N+](C)(C)CC1 | 2380 nM | Active | 930 nM | 940 nM | 400 nM | 400 nM | 210 nM
CCCCCCCCCCCCS(=O)(=O)N1CCC[N+](C)(C)CC1 | 960 nM | Active | 960 nM | 840 nM | 1160 nM | 380 nM | 240 nM
CCCCCCCCCCCCCC(=O)N1CCC[N+](C)(Cc2ccccc2)CC1 (stereo not given) | 1070 nM | Active | inactive | 1160 nM | 1000 nM | 450 nM | 310 nM
CCCCCCCCCCCCS(=O)(=O)Nc1ccc([N+](C)(C)C)cc1 | 3940 nM |  | inactive | inactive | 4500 nM | 1020 nM | 1210 nM
CCCCCCCCCCCCCCCCCC(=O)Nc1ccc([N+](C)(C)C)cc1 | 3290 nM |  | 1220 nM | 4340 nM | 1870 nM | 1200 nM | 410 nM
CCCCCCCCCCCCCC(=O)Nc1ccc([N+](C)(C)C)cc1 | 4140 nM |  | 1360 nM | 3560 nM | 4540 nM | 540 nM | 740 nM
CCCCCCCCCCCCCCCC(=O)N1CCC[N+](C)(Cc2cccc(OC(F)(F)F)c2)CC1 (stereo not given) | 1450 nM |  | inactive | 1340 nM | 1930 nM | 630 nM | 870 nM
CCCCCCCCCCCCCC(=O)N1CCC[N+](C)(Cc2ccc(F)cc2)CC1 (stereo not given) | 1480 nM |  | inactive | 1480 nM | 1100 nM | 450 nM | 940 nM
CCCCCCCCCCCCCC(=O)N1CCC[N+](C)(C)CC1 | 1360 nM | Active | 1700 nM | 980 nM | 490 nM | 360 nM | 80 nM
CCCCCCCCCCCCCCCCCCCC(=O)N1CCC[N+](C)(C)CC1 | 3840 nM | Active | 990 nM | 2220 nM | 2780 nM | inactive | 360 nM
CCCCCCCCCCCCCCCCCCCC(=O)Nc1ccc([N+](C)(C)C)cc1 | 1930 nM |  | 3020 nM | 3680 nM | 1760 nM | 1630 nM | 1280 nM
CCCCCCCCCCCCCCCC(=O)N1CC[N+](C)(C)CC1 |  | Active | 580 nM |  |  | 480 nM | 290 nM
CCCCCCCCCCCCCCCCCC(=O)N1CCC[N+](C)(C)CC1 | 1160 nM |  | 400 nM | 670 nM | 570 nM | 240 nM | 260 nM
CCCCCCCCCCCCCC(=O)N1CCC[N+](C)(CC)CC1 (stereo not given) | 1180 nM | Active | 1860 nM | 680 nM | 1610 nM | 270 nM | 220 nM
